Measurements reported in ChEMBL document CHEMBL1154599 (J Med Chem, 2009).

Legend:
[1] = biological target: T1, Amine oxidase [flavin-containing] B (Rattus norvegicus, UniProt P19643); test: Inhibition of MAO-B from Wistar rat brain by radioenzymatic assay
T1 sequence (P19643 whole entry): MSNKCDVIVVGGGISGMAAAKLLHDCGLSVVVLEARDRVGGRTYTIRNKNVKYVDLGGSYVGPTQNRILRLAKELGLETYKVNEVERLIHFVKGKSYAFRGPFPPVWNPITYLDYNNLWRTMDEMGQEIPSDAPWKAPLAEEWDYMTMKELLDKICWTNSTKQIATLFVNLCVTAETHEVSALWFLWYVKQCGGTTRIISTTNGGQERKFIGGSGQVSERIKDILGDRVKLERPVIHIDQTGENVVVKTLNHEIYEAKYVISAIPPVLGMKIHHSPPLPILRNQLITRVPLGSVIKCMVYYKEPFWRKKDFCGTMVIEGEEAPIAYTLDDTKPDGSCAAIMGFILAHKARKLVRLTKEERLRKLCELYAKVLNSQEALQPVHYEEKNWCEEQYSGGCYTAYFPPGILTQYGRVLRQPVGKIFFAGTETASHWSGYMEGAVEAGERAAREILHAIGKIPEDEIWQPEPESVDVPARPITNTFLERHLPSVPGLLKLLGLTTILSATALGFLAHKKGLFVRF
In short: (§1)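 Crude mitochondrial fraction from male Wistar rat brain (150-175 g), 500 μg protein in 0.1 M phosphate pH 7.40. Preincubated 30 min at 37 °C with compound. Substrate then added: [14C]5-HT 5 μM for 30 min (MAO-A) or [14C]PEA 0.5 μM for 10 min (MAO-B), 37 °C. Stopped with acid, deaminated metabolites extracted into ether or toluene, counted by scintillation.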

Rattus norvegicus = species on record: Rattus norvegicus; test: Selectivity index, ratio of IC50 for rat MAO-A to IC50 for rat MAO-B
In short: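 Ratio of IC50 values from rat brain mitochondrial radioenzymatic assays: MAO-A with [14C]5-HT 5 μM, 30 min, and MAO-B with [14C]PEA 0.5 μM, 10 min. Both after 30 min preincubation with compound at 37 °C.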

[2] = biological target: T2, Amine oxidase [flavin-containing] A (Rattus norvegicus, UniProt P21396); test: Inhibition of MAO-A from Wistar rat brain by radioenzymatic assay; in short: as §1
T2 sequence (P21396 whole entry): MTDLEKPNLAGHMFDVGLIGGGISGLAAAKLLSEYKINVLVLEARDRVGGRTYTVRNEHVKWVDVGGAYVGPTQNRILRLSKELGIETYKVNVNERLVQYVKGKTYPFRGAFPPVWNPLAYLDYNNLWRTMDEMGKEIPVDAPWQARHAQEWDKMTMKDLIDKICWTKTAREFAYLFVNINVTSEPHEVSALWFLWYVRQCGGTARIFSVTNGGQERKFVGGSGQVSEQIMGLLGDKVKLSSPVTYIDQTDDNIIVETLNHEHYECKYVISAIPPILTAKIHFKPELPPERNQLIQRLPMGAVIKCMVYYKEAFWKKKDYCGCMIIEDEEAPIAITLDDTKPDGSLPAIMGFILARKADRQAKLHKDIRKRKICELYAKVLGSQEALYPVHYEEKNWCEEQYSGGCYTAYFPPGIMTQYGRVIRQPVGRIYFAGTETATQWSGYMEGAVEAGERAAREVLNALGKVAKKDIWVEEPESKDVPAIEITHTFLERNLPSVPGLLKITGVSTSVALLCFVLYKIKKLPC

[3] = biological target: T2, Amine oxidase [flavin-containing] A; test: Inhibition of MAO-A from Wistar rat brain at 10 uM by radioenzymatic assay
[4] = Octanol-water partition coefficient, log P calculated with Bioloom (BioByte)
[5] = Permeability across PAMPA membrane assessed as amount of drug reaching acceptor compartment at 617 uM by HDM-PAMPA assay; type: ADME
In short: (§2)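 HDM-PAMPA on polycarbonate filters coated with hexadecane (applied in hexane, which was evaporated). Donor at 617 μM in 0.1 M phosphate pH 6.8 with 5% DMSO, same pH in donor and acceptor. Incubated 5 h at room temperature with shaking at 75 rpm. Compartments quantified by HPLC. Pe, retention R and CA(t)/CD(0) calculated by equations 1-2. Quadruplicate.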

[6] = Permeability across PAMPA membrane assessed as retention at 617 uM by HDM-PAMPA assay; type: ADME; in short: as §2
[7] = Permeability across PAMPA membrane assessed as permeability coefficient at 617 uM by HDM-PAMPA assay; type: ADME; in short: as §2

SMILES | IC50 [1] [µM] | Ratio IC50 (Rattus norvegicus) | IC50 [2] [µM] | also measured
NC(=O)Cc1cc(=O)oc2cc(OCc3cccc(Cl)c3)ccc12 | 0.03 | 867 | 26 | 
CN(Cc1ccccc1)Cc1cc(=O)oc2cc(OCc3cccc(Cl)c3)ccc12 | 8 | > 13 | > 100 | 
NC(=O)Cc1cc(=O)oc2cc(OCc3ccncc3)ccc12 | 2 | 13 | 26.5 | 
NCc1cc(=O)oc2cc(OCc3cccc(Cl)c3)ccc12 | 0.015 | 133 | 2 | 
N#CCc1cc(=O)oc2cc(OCc3cccc(Cl)c3)ccc12 | 0.016 | 29 | 0.47 | 
CN(C)C(=O)Cc1cc(=O)oc2cc(OCc3ccccc3)ccc12 | 0.4 | 58 | 23.1 | 
NC(=O)Cc1cc(=O)oc2cc(OCc3cccc(F)c3)ccc12 |  | 1400 |  | 
CC(C(N)=O)c1cc(=O)oc2cc(OCc3ccccc3)ccc12 (racemic) | 0.1 | 63 | 6.26 | 
NCCc1cc(=O)oc2cc(OCc3cccc(Cl)c3)ccc12 |  | 127 |  | 
NC(=O)[C@@H]1CCCN1Cc1cc(=O)oc2cc(OCc3ccccc3)ccc12 | 0.38 | 92 | 35 | 
CCCCN(C)C(=O)Cc1cc(=O)oc2cc(OCc3cccc(Cl)c3)ccc12 | > 10 |  | > 100 | 
NNC(=O)Cc1cc(=O)oc2cc(OCc3cccc(Cl)c3)ccc12 | 0.09 | 28 | 2.5 | 
NC(=O)[C@H](CO)Nc1cc(=O)oc2cc(OCc3cccc(Cl)c3)ccc12 | 2.4 | > 42 | > 100 | 
CCNCc1cc(=O)oc2cc(OCc3cccc(F)c3)ccc12 | 0.1 | 226 | 22.6 | 
CNC(=O)Cc1cc(=O)oc2cc(OCc3cccc(Cl)c3)ccc12 | 0.024 | 21 | 0.5 | 
O=c1cc(CNCc2ccccc2)c2ccc(OCc3cccc(Cl)c3)cc2o1 | 3.6 | > 28 | > 100 | 
O=C(Cc1cc(=O)oc2cc(OCc3cccc(Cl)c3)ccc12)NCc1ccccc1 | 5 | > 20 | > 100 | 
NCCNC(=O)Cc1cc(=O)oc2cc(OCc3cccc(Cl)c3)ccc12 | > 10 |  | > 100 | 
NC(=O)Cc1cc(=O)oc2cc(OCc3ccccc3)ccc12 | 0.2 | 40 | 8 | 
CN(C)Cc1cc(=O)oc2cc(OCc3ccccc3)ccc12 | 1.8 | 56 | 100 | 
NCc1cc(=O)oc2cc(OCc3ccccc3)ccc12 | 0.021 | 210 | 4.4 | 
CN(C)Cc1cc(=O)oc2cc(OCc3cccc(Cl)c3)ccc12 | 1.12 | 45 | 50.8 | 

SMILES | IC50 [1] [µM] | Ratio IC50 (Rattus norvegicus) | IC50 [2] [µM] | also measured
NNC(=O)Cc1cc(=O)oc2cc(OCc3ccccc3)ccc12 |  | 36 | 1.44 | 
CN(C)CCc1cc(=O)oc2cc(OCc3ccccc3)ccc12 | 0.46 | 56 | 25.9 | 
CC(C)NCc1cc(=O)oc2cc(OCc3cccc(F)c3)ccc12 | 3.8 | 24 | 91 | 
NC(=O)Cc1cc(=O)oc2cc(OCc3cccnc3)ccc12 | 1.3 | 16 | 21 | 
C[C@H](Nc1cc(=O)oc2cc(OCc3ccccc3)ccc12)C(N)=O | 0.68 | 147 | 100 | 
CNC(=O)Cc1cc(=O)oc2cc(OCc3ccccc3)ccc12 | 0.015 | 187 | 2.8 | 
NC(=O)[C@@H]1CCCN1Cc1cc(=O)oc2cc(OCc3cccc(F)c3)ccc12 | 0.85 | > 117 | > 100 | 
C[C@H](Nc1cc(=O)oc2cc(OCc3cccc(Cl)c3)ccc12)C(N)=O | 0.21 |  |  | inhibition at 10 µM [3]: 35%
Cc1cc(=O)oc2cc(OCc3cccc(Cl)c3)ccc12 |  |  |  | logP [4]: 4.73; permeability [5]: 3.7%; permeability [6]: 72%; log Pe [7]: -4.13 cm/s
C[C@H](NCc1cc(=O)oc2cc(OCc3ccccc3)ccc12)C(N)=O | 1.8 | 13 | 22.7 | 
CC(C(N)=O)c1cc(=O)oc2cc(OCc3cccc(F)c3)ccc12 (racemic) | 0.1 | 20 | 2 | 
CN(C)C(=O)Cc1cc(=O)oc2cc(OCc3cccc(Cl)c3)ccc12 |  | > 2400 |  | 
NC(=O)Cc1cc(=O)oc2cc(OCc3cccc(O)c3)ccc12 | 1 | 4 | 4.27 | 
CNCc1cc(=O)oc2cc(OCc3cccc(F)c3)ccc12 | 0.018 |  |  | 
CCCCNC(=O)Cc1cc(=O)oc2cc(OCc3cccc(Cl)c3)ccc12 | > 10 |  | > 100 | 
CN(C)Cc1cc(=O)oc2cc(OCc3cccc(F)c3)ccc12 | 0.51 | > 196 | > 100 | 
NC(=O)[C@@H]1CCCN1c1cc(=O)oc2cc(OCc3cccc(Cl)c3)ccc12 | 9.6 |  |  | inhibition at 10 µM [3]: 5%
CNCc1cc(=O)oc2cc(OCc3ccccc3)ccc12 | 0.028 | 550 | 15.4 | 
N#CCc1cc(=O)oc2cc(OCc3ccccc3)ccc12 | 0.23 | 0.9 | 0.2 | 
NC(=O)[C@@H]1CCCN1c1cc(=O)oc2cc(OCc3ccccc3)ccc12 | 16.1 | 6 | 99.8 | 
CNCc1cc(=O)oc2cc(OCc3ccc4c(c3)OCO4)ccc12 | 0.02 | 270 | 5.4 | 
CNCCc1cc(=O)oc2cc(OCc3cccc(Cl)c3)ccc12 |  | 247 |  | 
